Data from ChEMBL document CHEMBL2407075, “Sulphonamido-quinoxalines: search for anticancer agent” (Eur J Med Chem, 2013).

Key:
Type in all cases: functional
NCI-H522 = experiment: Growth inhibition of human NCI-H522 cells at 10 uM after 48 hrs by sulforhodamine B assay; settings: NCI-H522, 48 h, read-out: GI
Outline: (§1)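 Single-dose screen at 10 µM across the NCI 60 panel. Cells in RPMI 1640 with 5% FBS and 2 mM L-glutamine, plated at 5000–40,000/well and preincubated 24 h at 37 °C, 5% CO2. Drug in DMSO, 48 h exposure. Fixed with TCA, stained with SRB, A515 read. Percent growth is taken relative to untreated control, and inhibition is 100 minus growth.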

[1] = Growth inhibition of human NCI-ADR-RES cells at 10 uM after 48 hrs by sulforhodamine B assay; settings: read-out: GI; outline: as §1
T47D [2] = experiment: Growth inhibition of human T47D cells at 10 uM after 48 hrs by sulforhodamine B assay; settings: read-out: GI; outline: as §1
COLO 205 = experiment: Growth inhibition of human COLO205 cells at 10 uM after 48 hrs by sulforhodamine B assay; settings: COLO 205, 48 h, read-out: GI
Outline: (§2)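 Single-dose NCI-60 prescreen at 10 µM for 48 h at 37 °C and 5% CO2, using cells grown in RPMI 1640 with 5% FBS and 2 mM glutamine. Protein was measured by SRB after TCA fixation: 10% final for adherent lines, 16% for suspension lines. Absorbance was read at 515 nm. Percent growth inhibition was obtained by subtracting percent growth from 100.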

SF-539 = experiment: Growth inhibition of human SF539 cells at 10 uM after 48 hrs by sulforhodamine B assay; settings: SF-539, 48 h, read-out: GI; outline: as §1
SK-OV-3 = experiment: Growth inhibition of human SKOV3 cells at 10 uM after 48 hrs by sulforhodamine B assay; settings: SK-OV-3, 48 h, read-out: GI; outline: as §1
TK-10 = experiment: Growth inhibition of human TK10 cells at 10 uM after 48 hrs by sulforhodamine B assay; settings: TK-10, 48 h, read-out: GI; outline: as §1
MDA-MB-468 = experiment: Growth inhibition of human MDA-MB-468 cells at 10 uM after 48 hrs by sulforhodamine B assay; settings: MDA-MB-468, 48 h, read-out: GI; outline: as §1
SNB-75 = experiment: Growth inhibition of human SNB75 cells at 10 uM after 48 hrs by sulforhodamine B assay; settings: SNB-75, 48 h, read-out: GI; outline: as §1
OVCAR-5 = experiment: Growth inhibition of human OVCAR5 cells after 48 hrs by sulforhodamine B assay; settings: OVCAR-5, 48 h; for CC50: read-out: LC50 (the source's name)
Outline: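 Adherent cells in RPMI 1640 with 5% FBS and 2 mM L-glutamine were plated at 5000–40,000 cells/well and grown 24 h. Five concentrations (0.01–100 µM, DMSO stock) were added for 48 h at 37 °C. Cells were fixed with cold TCA (10% final) and stained with SRB, read at 515 nm. GI50 came from log concentration–growth curves against time-zero and control plates.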

HCT-15 = experiment: Growth inhibition of human HCT15 cells at 10 uM after 48 hrs by sulforhodamine B assay; settings: HCT-15, 48 h, read-out: GI
Outline: (§3)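 NCI-60 one-dose primary screen at a single 10 µM concentration. Cells in RPMI 1640 with 5% FBS, preincubated 24 h at 37 °C, 5% CO2. Drug exposure 48 h, then TCA fixation, SRB staining and absorbance at 515 nm. Percent growth calculated against time-zero and untreated control wells, then converted to percent growth inhibition.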

DU-145 = experiment: Growth inhibition of human DU145 cells at 10 uM after 48 hrs by sulforhodamine B assay; settings: DU-145, 48 h, read-out: GI; outline: as §2
[3] = Growth inhibition of human Hs 578T cells at 10 uM after 48 hrs by sulforhodamine B assay; settings: read-out: GI; outline: as §3
MOLT-4 = experiment: Growth inhibition of human MOLT4 cells at 10 uM after 48 hrs by sulforhodamine B assay; settings: MOLT-4, 48 h, read-out: GI; outline: as §1
SW-620 = experiment: Growth inhibition of human SW620 cells at 10 uM after 48 hrs by sulforhodamine B assay; settings: SW-620, 48 h, read-out: GI; outline: as §1
SK-MEL-5 = experiment: Growth inhibition of human SK-MEL-5 cells at 10 uM after 48 hrs by sulforhodamine B assay; settings: SK-MEL-5, 48 h, read-out: GI; outline: as §1
786-0 [4] = experiment: Growth inhibition of human 786-0 cells assessed as cell growth at 10^-7 M after 48 hrs by sulforhodamine B assay; settings: 786-0, 48 h, read-out: Activity
Outline: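 Five-dose NCI-60 run (0.01, 0.1, 1, 10 and 100 µM, as 10-fold dilutions from a DMSO stock made at 400× the top final level). Cells were grown in RPMI 1640 with 5% FBS and 2 mM glutamine and plated for 24 h. They were then exposed for 48 h at 37 °C and 5% CO2. TCA fixation was followed by SRB staining with A515 read-out. Percent growth was taken relative to time-zero and control plates.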

[5] = Growth inhibition of human HCC2998 cells at 10 uM after 48 hrs by sulforhodamine B assay; settings: HCC 2998, 48 h, read-out: GI; outline: as §3
UACC-257 = experiment: Growth inhibition of human UACC257 cells at 10 uM after 48 hrs by sulforhodamine B assay; settings: UACC-257, 48 h, read-out: GI; outline: as §1
MCF7 = experiment: Growth inhibition of human MCF7 cells at 10 uM after 48 hrs by sulforhodamine B assay; settings: MCF7, 48 h, read-out: GI; outline: as §1
CCRF-CEM = experiment: Growth inhibition of human CCRF-CEM cells at 10 uM after 48 hrs by sulforhodamine B assay; settings: read-out: GI; outline: as §2
786-0 [6] = experiment: Growth inhibition of human 786-0 cells at 10 uM after 48 hrs by sulforhodamine B assay; settings: 786-0, 48 h, read-out: GI; outline: as §2
MDA-MB-231 = experiment: Growth inhibition of human MDA-MB-231 cells at 10 uM after 48 hrs by sulforhodamine B assay; settings: MDA-MB-231, 48 h, read-out: GI; outline: as §1
SR = experiment: Growth inhibition of human SR cells at 10 uM after 48 hrs by sulforhodamine B assay; settings: read-out: GI; outline: as §1
T47D [7] = experiment: Growth inhibition of human T47D cells assessed as cell growth at 10^-5 M after 48 hrs by sulforhodamine B assay; settings: read-out: Activity
RXF 393 = experiment: Growth inhibition of human RXF393 cells at 10 uM after 48 hrs by sulforhodamine B assay; settings: RXF 393, 48 h, read-out: GI; outline: as §1
A498 = experiment: Growth inhibition of human A498 cells at 10 uM after 48 hrs by sulforhodamine B assay; settings: A498, 48 h, read-out: GI; outline: as §2
BT-549 = experiment: Growth inhibition of human BT549 cells at 10 uM after 48 hrs by sulforhodamine B assay; settings: BT-549, 48 h, read-out: GI; outline: as §2
HT-29 = experiment: Growth inhibition of human HT-29 cells at 10 uM after 48 hrs by sulforhodamine B assay; settings: HT-29, 48 h, read-out: GI; outline: as §3

| Compound | inhibition of growth at 10 µM (NCI-H522) [%] | inhibition of growth at 10 µM [1] [%] | inhibition of growth at 10 µM (T47D [2]) [%] | inhibition of growth at 10 µM (COLO 205) [%] | inhibition of growth at 10 µM (SF-539) [%] | inhibition of growth at 10 µM (SK-OV-3) [%] | inhibition of growth at 10 µM (TK-10) [%] | inhibition of growth at 10 µM (MDA-MB-468) [%] | inhibition of growth at 10 µM (SNB-75) [%] | inhibition of growth at 10 µM (HCT-15) [%] | inhibition of growth at 10 µM (DU-145) [%] | inhibition of growth at 10 µM [3] [%] | inhibition of growth at 10 µM (MOLT-4) [%] | inhibition of growth at 10 µM (SW-620) [%] | inhibition of growth at 10 µM (SK-MEL-5) [%] | inhibition of growth at 10 µM [5] [%] | inhibition of growth at 10 µM (UACC-257) [%] | inhibition of growth at 10 µM (MCF7) [%] | inhibition of growth at 10 µM (CCRF-CEM) [%] | inhibition of growth at 10 µM (786-0 [6]) [%] | also measured |
| --- | --- | --- | --- | --- | --- | --- | --- | --- | --- | --- | --- | --- | --- | --- | --- | --- | --- | --- | --- | --- | --- |
| O=S(=O)(Nc1ccccn1)c1ccc2nc(-c3ccccc3)c(-c3ccccc3)nc2c1 | 65.6 | 73.2 | 81.1 | 54.2 | 61.9 | 44.9 | 30.2 | -4.67 | 61.8 | 62.4 | 37.4 | 76.3 | 86.8 | 47.9 | -6.25 | 60.6 | 42.5 | 65.9 | 70.7 | 99.2 | TGI (OVCAR-5): > 100 µM; CC50 (OVCAR-5): > 100 µM; growth at 0.1 µM (786-0 [4]): 92%; inhibition of growth at 10 µM (MDA-MB-231): 80.1%; inhibition of growth at 10 µM (SR): -3.25%; growth at 10 µM (T47D [7]): -22%; inhibition of growth at 10 µM (RXF 393): -40.4%; inhibition of growth at 10 µM (A498): 70.2%; inhibition of growth at 10 µM (BT-549): 80.2%; inhibition of growth at 10 µM (HT-29): 81.7% |
| CC(=S)NS(=O)(=O)c1ccc2nc(-c3ccccc3)c(-c3ccccc3)nc2c1 | 3.73 | 8.63 | 40.6 | 4.64 | 3.29 | 4.85 | 6.93 | 23.7 | 26.9 | 26.2 | 2.63 | 20.8 | 20.5 | 3.84 | 28.9 | 6.23 | 2.23 | 11.8 | 24.8 | 2.83 | inhibition of growth at 10 µM (MDA-MB-231): 14.8%; inhibition of growth at 10 µM (SR): 41%; inhibition of growth at 10 µM (RXF 393): 14.5%; inhibition of growth at 10 µM (A498): 22.7%; inhibition of growth at 10 µM (BT-549): 2.74%; inhibition of growth at 10 µM (HT-29): 21.5% |
| O=S(=O)(Nc1ccc(Cl)cc1)c1ccc2nc(-c3ccccc3)c(-c3ccccc3)nc2c1 | 50.8 | 55.2 | 72.1 | 26.6 | 25.9 | 18.5 | 2.84 | 76.8 | 45.1 | 44.7 | 24.4 | 37.5 | 60.8 | 30.3 | 74 | 37.9 | 17.9 | 47.7 | 61.9 | 66.9 | TGI (OVCAR-5): > 100 µM; CC50 (OVCAR-5): > 100 µM; growth at 0.1 µM (786-0 [4]): 88%; inhibition of growth at 10 µM (MDA-MB-231): 54.3%; inhibition of growth at 10 µM (SR): 88.1%; growth at 10 µM (T47D [7]): -20%; inhibition of growth at 10 µM (RXF 393): 98.8%; inhibition of growth at 10 µM (A498): 44.3%; inhibition of growth at 10 µM (BT-549): 77.8%; inhibition of growth at 10 µM (HT-29): 70.4% |
